Reference: ChEMBL document CHEMBL3525967, “In vitro glucuronidation of the antibacterial triclocarban and its oxidative metabolites” (Drug Metab Dispos, 2012)

Columns and labels:
[1] = target: T1, UDP-glucuronosyltransferase 1A10 (Homo sapiens, UniProt Q9HAW8); test: Drug metabolism assessed as human UGT1A10-mediated N'-glucuronide-triclocarban formation expressed in baculovirus infected insect sf9 cells incubated for 5 mins prior to UDPGA addition measured after 5 to 30 mins by LC-UV analysis; type: ADME
T1 sequence (Q9HAW8 whole entry): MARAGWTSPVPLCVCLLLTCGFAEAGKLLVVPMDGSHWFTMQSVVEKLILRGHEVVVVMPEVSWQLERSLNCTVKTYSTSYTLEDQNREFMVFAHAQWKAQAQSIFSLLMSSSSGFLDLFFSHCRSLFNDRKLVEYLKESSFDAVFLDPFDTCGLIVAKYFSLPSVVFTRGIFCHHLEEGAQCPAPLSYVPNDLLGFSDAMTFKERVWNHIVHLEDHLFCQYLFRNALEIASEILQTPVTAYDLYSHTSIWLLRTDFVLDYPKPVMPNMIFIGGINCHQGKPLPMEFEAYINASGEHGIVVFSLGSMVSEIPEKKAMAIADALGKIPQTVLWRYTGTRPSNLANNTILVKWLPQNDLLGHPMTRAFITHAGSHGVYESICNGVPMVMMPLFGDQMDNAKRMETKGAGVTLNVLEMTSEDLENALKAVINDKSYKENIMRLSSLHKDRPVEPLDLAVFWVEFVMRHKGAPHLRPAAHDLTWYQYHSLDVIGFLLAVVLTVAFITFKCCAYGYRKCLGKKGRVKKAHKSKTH
Procedure, shortened: (§1)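 Microsomes or UGT Supersomes (5 µg protein) were held 15 min on ice with alamethicin in 100 mM potassium phosphate pH 7.4. TCC was added at 10 µM (2% DMSO) with 10 mM MgCl2 and 10 mM saccharolactone, pre-warmed 5 min at 37 °C, then started with UDPGA. Samples at 5, 10, 15 and 30 min were quenched in ACN. Product was read by LC-UV at 265 nm; rate came from regression over time, three incubations.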

[2] = Drug metabolism in B6C3F1 mouse liver microsomes assessed as N-glucuronide-triclocarban formation incubated for 5 mins prior to UDPGA addition measured after 30 mins by LC-UV-ESI-MS/MS analysis; type: ADME; details: 0.5 h
Procedure, shortened: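 TCC was incubated at 10 µM (2% DMSO) in 100 mM phosphate pH 7.4 with alamethicin-treated microsomes or Supersomes, 10 mM MgCl2 and 10 mM saccharolactone. After 5 min pre-incubation at 37 °C, UDPGA was added to start the reaction. Protein was raised up to 2 mg/mL. Samples were quenched in ACN with 1 µM DCC internal standard, centrifuged, and N-glucuronides detected by LC-ESI-MS/MS in SRM mode.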

[3] = Drug excretion in Sprague-Dawley rat urine assessed as N-glucuronide-triclocarban formation at 1 mg/kg, po by LC-MS analysis; type: ADME, organism-based; parameters: dose 1 mg/kg, route oral; details: in vivo
[4] = Drug excretion in monkey urine; type: ADME, tissue-based, Macaca mulatta; details: rhesus monkey, read-out: Drug excretion
[5] = target: T2, UDP-glucuronosyltransferase 1A7 (Homo sapiens, UniProt Q9HAW7); test: Drug metabolism assessed as human UGT1A7-mediated N-glucuronide-triclocarban formation expressed in baculovirus infected insect sf9 cells incubated for 5 mins prior to UDPGA addition measured after 5 to 30 mins by LC-UV analysis; type: ADME; procedure, shortened: as §1
T2 sequence (Q9HAW7 whole entry): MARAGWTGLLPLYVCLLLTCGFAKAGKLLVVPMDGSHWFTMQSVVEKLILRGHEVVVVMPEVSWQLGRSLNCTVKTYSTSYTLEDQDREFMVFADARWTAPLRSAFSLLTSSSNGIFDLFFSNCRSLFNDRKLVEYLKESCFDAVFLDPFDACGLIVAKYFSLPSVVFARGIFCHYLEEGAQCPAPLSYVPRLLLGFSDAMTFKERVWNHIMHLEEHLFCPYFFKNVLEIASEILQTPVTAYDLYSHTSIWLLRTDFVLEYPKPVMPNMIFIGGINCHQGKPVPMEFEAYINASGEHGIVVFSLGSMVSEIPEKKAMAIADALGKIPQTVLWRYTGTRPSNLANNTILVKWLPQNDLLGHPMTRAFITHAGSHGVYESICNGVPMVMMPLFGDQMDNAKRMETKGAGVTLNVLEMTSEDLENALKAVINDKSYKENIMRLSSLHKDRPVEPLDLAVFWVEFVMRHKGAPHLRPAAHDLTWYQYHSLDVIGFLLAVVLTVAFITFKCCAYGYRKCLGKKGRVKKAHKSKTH

[6] = target: T3, UDP-glucuronosyltransferase 1A4 (Homo sapiens, UniProt P22310); test: Drug metabolism assessed as human UGT1A4-mediated N-glucuronide-triclocarban formation expressed in baculovirus infected insect sf9 cells incubated for 5 mins prior to UDPGA addition measured after 5 to 30 mins by LC-UV analysis; type: ADME; procedure, shortened: as §1
T3 sequence (P22310 whole entry): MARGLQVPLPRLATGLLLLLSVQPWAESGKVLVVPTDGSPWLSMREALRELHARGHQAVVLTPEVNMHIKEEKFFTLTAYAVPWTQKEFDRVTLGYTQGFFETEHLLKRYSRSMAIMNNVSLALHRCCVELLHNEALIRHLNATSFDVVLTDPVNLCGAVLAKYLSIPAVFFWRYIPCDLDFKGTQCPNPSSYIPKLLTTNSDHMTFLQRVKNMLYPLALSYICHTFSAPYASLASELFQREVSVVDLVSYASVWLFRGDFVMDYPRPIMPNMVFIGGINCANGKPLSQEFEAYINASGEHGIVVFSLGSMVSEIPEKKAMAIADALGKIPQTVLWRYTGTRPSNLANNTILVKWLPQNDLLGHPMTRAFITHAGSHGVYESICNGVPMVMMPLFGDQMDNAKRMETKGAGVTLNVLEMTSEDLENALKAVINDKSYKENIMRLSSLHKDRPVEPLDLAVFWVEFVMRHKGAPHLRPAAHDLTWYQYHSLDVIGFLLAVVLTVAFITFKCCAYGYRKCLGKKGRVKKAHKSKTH

[7] = (§2) Drug metabolism in Sprague-Dawley rat liver microsomes after 30 mins by LC-ESI-MS analysis; type: ADME; details: Sprague-Dawley, liver microsomes
Procedure, shortened: (§3)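 2'-OH-TCC at 0.2, 0.5, 1, 2, 3, 5, 10 and 50 µM incubated with liver microsomes (alamethicin, MgCl2, saccharolactone, UDPGA; 37 °C), sampled at 5, 10, 15 and 30 min. Samples ≥5 µM diluted 1:9 in ACN; LC-ESI-MS. KM and vmax fitted from rate vs concentration; intrinsic clearance derived from these; mean and SD of three.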

Liver microsome = test: as §2; type: ADME; details: microsomes, 0.5 h; procedure, shortened: as §3

Km at 0.5 h [7] | Vmax (Liver microsome) | SMILES | Drug metabolism [1] | Drug metabolism [2] | Drug excretion [3] | dose excreted [4] | Drug metabolism [5] | Drug metabolism [6]
 |  | O=C(Nc1ccc(Cl)cc1)Nc1ccc(Cl)c(Cl)c1 [TRICLOCARBAN] | metabolite_not_detected | metabolite_detected | metabolite_not_detected | 25% | metabolite_not_detected | metabolite_not_detected
3.29 µM | 9.42 nmol/min/mg | O=C(Nc1ccc(Cl)c(Cl)c1)Nc1ccc(Cl)cc1O |  |  |  |  |  | 
